Results as given in ChEMBL document CHEMBL1123812, “Pyrroloisoquinoline antidepressants. 2. In-depth exploration of structure-activity relationships” (J Med Chem, 1987).
Active and inactive are the calls of the source.

Key:
[1] = test system: Mus musculus; assay: Ability to antagonise intraperitoneal dose; inactive (<10% antagonism) at 30 mgjkg is represented as I-30.; assay type: functional, organism-based
In short: (§1)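 Nonfasted male Swiss Webster mice, 18–24 g, ten per dose level and in saline controls. Test compound given ip 30 min before tetrabenazine 32 mg/kg ip; dose expressed as free base. Motor activity and ptosis scored. Control response ≤90% corrected by Abbott's formula.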

[2] = biological target: Sodium-dependent serotonin transporter (Rattus norvegicus) (UniProt P31652); assay: Ability to inhibit the uptake of [3H]- serotonin(5-HT) 0.1 uM concentration at rat brain synaptosomes; assay type: functional, subcellular
In short: (§2)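 Male Wistar rat brain synaptosomes (P2 fraction): hypothalamus for NE, striatum for DA, cerebral cortex for 5-HT. Buffer is Tris- or HEPES-buffered salt medium with glucose, ascorbate and nialamide, pH 7.4 at 37 °C. Preincubated 10 min at 37 °C with compound. Uptake started with [3H]NE 100–300 nM, [3H]DA 50–300 nM or [3H]5-HT 100–200 nM, incubated 3 min (DA) or 6–10 min (NE, 5-HT). Blanks held on ice. Filtered, counted by scintillation.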

[3] = organism: Rattus norvegicus; assay: Ability to inhibit the uptake of tritiated dopamine (DA) 1 uM concentration; assay type: functional
In short: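 Rat brain synaptosomal [3H]dopamine uptake: striatal P2 fraction, test compound at 1.00 μM. Preincubated at 37 °C, then 50–300 nM [3H]DA for 3 min. Blanks on ice. Filtration and scintillation counting; percent inhibition of control uptake.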

[4] = test system: Mus musculus; assay: Ability to antagonise intraperitoneal dose; inactive (<10% antagonism) at 30 mg/kg is represented as I-30.; assay type: functional, organism-based; parameters: dose 30 mg/kg; in short: as §1
[5] = biological target: Norepinephrine transporter (Rattus norvegicus) (UniProt Q9WTR4); assay: Ability to inhibit the uptake of [3H]norepinephrine (NE) 0.1 uM concentration at rat brain synaptosomes; assay type: functional, subcellular; in short: as §2
[6] = organism: Mus musculus; assay: Gross behavioral effects ascertained in mice; W/C indicates weak stimulant or depressant activity of little significance/ overt convulsant; assay type: functional, organism-based
In short: (§3)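 Male Swiss Webster albino mice, 18–24 g, three per dose, given ip 1, 3, 10, 30, 100 and 300 mg/kg. Gross behaviour observed and held 4 days. Estimated LD50 range from lethality count on day 4. Scored as weak stimulant/depressant, significant stimulant, significant depressant or overt convulsant.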

[7] = biological target: Adrenergic receptor alpha-1 (Rattus norvegicus) (UniProt P15823+P23944+P43140); assay: Binding affinity towards alpha-1 adrenergic receptor at 1.0 uM concentration; assay type: protein assay
In short: (§4)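 Rat brain crude synaptic membranes in 20 mM NaHEPES pH 7.5. Ligands: α1 cortex […] 0.4 nM, nonspecific with (-)-NE 100 μM, 30 min at 25 °C. […] D2 striatum [3H]spiperone 0.05 nM with (+)-butaclamol 1 μM, 45 min at 37 °C. S1 cortex [3H]5-HT 1 nM plus glutathione and MgCl2, with 5-HT 10 μM, 20 min at 37 °C. […] Samples filtered on GF/B and counted.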

[8] = biological target: Norepinephrine transporter (Rattus norvegicus, UniProt Q9WTR4); assay: Inhibition of uptake of tritiated norepinephrine (NE) in rat synaptosomes; assay type: subcellular, Brain
[9] = biological target: Muscarinic acetylcholine receptor (Rattus norvegicus) (UniProt P08482+P08483+P08485+P08911+P10980); assay: Binding affinity towards Muscarinic acetylcholine receptor at 1.0 uM concentration; assay type: protein assay
[10] = organism: Mus musculus; assay: Gross behavioral effects ascertained in mice; W indicates weak stimulant or depressant activity of little significance.; assay type: functional, organism-based
In short: (§5)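 Male Swiss Webster mice, 18–24 g, three per dose, given ip doses of 1, 3, 10, 30, 100 and 300 mg/kg. Observed for gross behavior and held for 4 days. Scored as weak (W), stimulant (S), depressant (D) or convulsant (C).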

[11] = biological target: Adrenergic receptor alpha-2 (Rattus norvegicus) (UniProt P22086+P19328+P22909); assay: Binding affinity towards alpha-2 adrenergic receptor at 1.0 uM concentration; assay type: protein assay
[12] = biological target: D(1A) dopamine receptor (Rattus norvegicus) (UniProt P18901); assay: Binding affinity towards Dopamine receptor D1 at 1.0 uM concentration; in short: as §4
[13] = organism: Mus musculus; assay: Antagonism of tetrabenazine (TBZ)-induced depression in mice measured for ptosis; assay type: functional; settings: Mus musculus; read-out: ED50; in short: as §1
[14] = biological target: D(2) dopamine receptor (Rattus norvegicus) (UniProt P61169); assay: Binding affinity towards dopamine receptor D2 at 1.0 uM concentration; in short: as §4
[15] = organism: Mus musculus; assay: Antagonism of tetrabenazine (TBZ)-induced depression measured in mice by motor activity; assay type: functional; settings: Mus musculus; read-out: ED50; in short: as §1
[16] = biological target: Sodium-dependent dopamine transporter (Rattus norvegicus, UniProt P23977); assay: Inhibition of the uptake of tritiated dopamine (DA) in rat synaptosomes; assay type: subcellular, Brain
[17] = biological target: T1, Adrenergic receptor alpha-1 (Rattus norvegicus, UniProt P15823+P23944+P43140); assay: Binding affinity towards alpha-1 adrenergic receptor; assay type: protein assay
T1 sequence (P15823 whole entry): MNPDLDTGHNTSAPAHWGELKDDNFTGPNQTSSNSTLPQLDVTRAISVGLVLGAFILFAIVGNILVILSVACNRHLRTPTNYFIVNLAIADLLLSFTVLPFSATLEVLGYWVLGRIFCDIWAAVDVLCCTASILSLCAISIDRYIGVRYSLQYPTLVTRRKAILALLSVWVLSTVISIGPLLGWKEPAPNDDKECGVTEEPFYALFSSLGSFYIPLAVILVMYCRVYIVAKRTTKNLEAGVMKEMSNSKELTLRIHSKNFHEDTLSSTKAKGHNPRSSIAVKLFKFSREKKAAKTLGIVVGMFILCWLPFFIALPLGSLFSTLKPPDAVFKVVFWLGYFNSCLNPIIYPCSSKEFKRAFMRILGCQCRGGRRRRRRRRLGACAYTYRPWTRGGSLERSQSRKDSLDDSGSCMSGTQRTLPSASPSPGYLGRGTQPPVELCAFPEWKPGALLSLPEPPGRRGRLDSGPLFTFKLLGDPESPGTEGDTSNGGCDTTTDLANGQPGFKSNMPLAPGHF
T1 sequence (P23944 whole entry): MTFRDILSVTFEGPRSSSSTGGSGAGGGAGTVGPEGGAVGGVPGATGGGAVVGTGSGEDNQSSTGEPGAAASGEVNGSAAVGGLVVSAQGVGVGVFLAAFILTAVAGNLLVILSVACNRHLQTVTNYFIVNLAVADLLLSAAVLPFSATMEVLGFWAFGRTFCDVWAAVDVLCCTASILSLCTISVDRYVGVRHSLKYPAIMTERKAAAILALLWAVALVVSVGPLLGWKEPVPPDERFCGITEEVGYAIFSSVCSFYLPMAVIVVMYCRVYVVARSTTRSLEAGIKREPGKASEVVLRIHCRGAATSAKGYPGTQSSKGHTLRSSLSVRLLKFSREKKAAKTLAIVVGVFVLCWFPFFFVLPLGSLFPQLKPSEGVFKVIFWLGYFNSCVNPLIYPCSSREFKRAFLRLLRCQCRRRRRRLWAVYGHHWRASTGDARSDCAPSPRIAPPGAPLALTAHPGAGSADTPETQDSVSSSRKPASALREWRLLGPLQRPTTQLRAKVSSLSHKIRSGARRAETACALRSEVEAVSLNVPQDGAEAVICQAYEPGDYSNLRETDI
T1 sequence (P43140 whole entry): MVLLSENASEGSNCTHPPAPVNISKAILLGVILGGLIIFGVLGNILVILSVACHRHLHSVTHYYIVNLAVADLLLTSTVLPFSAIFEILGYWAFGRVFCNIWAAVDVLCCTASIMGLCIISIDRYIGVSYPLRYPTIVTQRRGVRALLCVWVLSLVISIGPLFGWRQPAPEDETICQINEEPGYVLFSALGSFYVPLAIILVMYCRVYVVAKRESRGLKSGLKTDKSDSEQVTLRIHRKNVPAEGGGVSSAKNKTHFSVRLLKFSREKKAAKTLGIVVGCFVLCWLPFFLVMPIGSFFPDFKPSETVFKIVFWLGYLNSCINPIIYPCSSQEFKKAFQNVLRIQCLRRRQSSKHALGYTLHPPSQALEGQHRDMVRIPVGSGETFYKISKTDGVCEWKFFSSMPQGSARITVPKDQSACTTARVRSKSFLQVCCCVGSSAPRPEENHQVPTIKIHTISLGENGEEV

[18] = biological target: D(2) dopamine receptor (Rattus norvegicus, UniProt P61169); assay: Binding affinity towards Dopamine receptor D2
[19] = biological target: Serotonin 1 (5-HT1) receptor (Rattus norvegicus) (UniProt P28564+P30940+P19327+P28565); assay: Binding affinity towards serotonin S1 receptor at 1.0 uM; assay type: protein assay; in short: as §4
[20] = biological target: Serotonin 2 (5-HT2) receptor (Rattus norvegicus, UniProt P30994+P08909+P14842); assay: Binding affinity towards 5-hydroxytryptamine 2 receptor; assay type: protein assay
[21] = biological target: D(1A) dopamine receptor (Rattus norvegicus, UniProt P18901); assay: Binding affinity towards Dopamine receptor D1
[22] = organism: Mus musculus; assay: Gross behavioral effects ascertained in mice; D indicates significant depressant properties.; assay type: functional, organism-based; in short: as §3
[23] = organism: Mus musculus; assay: Gross behavioral effects ascertained in mice; C indicates overt convulsant; assay type: functional, organism-based; in short: as §5
[24] = organism: Rattus norvegicus; assay: Ability to inhibit the uptake of tritiated norepinephrine (NE) at 0.1 uM concentration; assay type: functional; in short: as §2
[25] = biological target: Sodium-dependent dopamine transporter (Rattus norvegicus) (UniProt P23977); assay: Inhibition of tritiated dopamine (DA) uptake at 0.1 uM concentration; assay type: functional; in short: as §2
[26] = biological target: Sodium-dependent serotonin transporter (Rattus norvegicus) (UniProt P31652); assay: Inhibition of tritiated serotonin(5-HT) uptake at 0.1 uM concentration; assay type: functional; in short: as §2
[27] = organism: Mus musculus; assay: Gross behavioral effects ascertained in mice; S indicates significant stimulant properties.; assay type: functional, organism-based; in short: as §5
[28] = biological target: Serotonin 2 (5-HT2) receptor (Rattus norvegicus) (UniProt P30994+P08909+P14842); assay: Binding affinity towards 5-hydroxytryptamine 2 receptor at 1.0 uM concentration; assay type: protein assay; in short: as §4
Chain of Serotonin 2 (5-HT2) receptor (Rattus norvegicus) (P08909 whole entry, looked up): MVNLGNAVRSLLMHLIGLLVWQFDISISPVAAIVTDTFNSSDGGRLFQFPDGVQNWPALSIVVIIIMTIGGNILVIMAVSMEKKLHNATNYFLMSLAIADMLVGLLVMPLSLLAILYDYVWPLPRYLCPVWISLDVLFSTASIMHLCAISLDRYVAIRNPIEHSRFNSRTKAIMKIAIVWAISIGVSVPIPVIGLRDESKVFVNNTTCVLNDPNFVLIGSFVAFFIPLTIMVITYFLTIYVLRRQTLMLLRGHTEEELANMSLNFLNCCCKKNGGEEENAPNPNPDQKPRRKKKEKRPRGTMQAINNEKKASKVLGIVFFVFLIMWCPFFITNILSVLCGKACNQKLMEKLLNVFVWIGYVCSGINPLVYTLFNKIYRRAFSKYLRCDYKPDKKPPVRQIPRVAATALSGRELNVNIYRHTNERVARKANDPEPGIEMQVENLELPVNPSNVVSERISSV
Chain of Serotonin 2 (5-HT2) receptor (Rattus norvegicus) (P14842 whole entry, looked up): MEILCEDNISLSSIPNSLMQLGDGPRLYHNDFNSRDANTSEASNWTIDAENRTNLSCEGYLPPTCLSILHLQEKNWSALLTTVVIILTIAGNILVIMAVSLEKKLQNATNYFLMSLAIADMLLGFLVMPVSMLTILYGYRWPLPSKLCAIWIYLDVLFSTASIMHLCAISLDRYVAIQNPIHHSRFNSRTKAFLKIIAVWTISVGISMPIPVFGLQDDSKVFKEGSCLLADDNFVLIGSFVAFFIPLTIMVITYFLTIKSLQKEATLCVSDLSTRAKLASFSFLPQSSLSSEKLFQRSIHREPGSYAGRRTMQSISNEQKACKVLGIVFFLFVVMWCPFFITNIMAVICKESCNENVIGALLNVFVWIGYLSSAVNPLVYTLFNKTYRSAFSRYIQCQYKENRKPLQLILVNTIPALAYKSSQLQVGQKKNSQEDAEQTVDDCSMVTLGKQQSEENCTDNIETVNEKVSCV
Chain of Serotonin 2 (5-HT2) receptor (Rattus norvegicus) (P30994 whole entry, looked up): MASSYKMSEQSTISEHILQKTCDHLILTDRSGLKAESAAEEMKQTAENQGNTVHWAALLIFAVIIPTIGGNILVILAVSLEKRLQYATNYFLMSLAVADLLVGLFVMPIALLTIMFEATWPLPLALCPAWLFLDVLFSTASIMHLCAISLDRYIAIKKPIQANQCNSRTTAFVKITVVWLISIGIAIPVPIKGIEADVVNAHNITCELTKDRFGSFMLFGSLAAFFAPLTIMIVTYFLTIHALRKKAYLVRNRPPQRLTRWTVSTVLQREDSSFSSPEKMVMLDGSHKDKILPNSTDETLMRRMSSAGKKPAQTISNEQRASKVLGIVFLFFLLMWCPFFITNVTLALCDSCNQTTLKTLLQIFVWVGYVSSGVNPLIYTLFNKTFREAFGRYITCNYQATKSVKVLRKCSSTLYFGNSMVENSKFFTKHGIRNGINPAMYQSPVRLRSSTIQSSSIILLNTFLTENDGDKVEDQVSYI

Chain of Norepinephrine transporter (Q9WTR4 whole entry): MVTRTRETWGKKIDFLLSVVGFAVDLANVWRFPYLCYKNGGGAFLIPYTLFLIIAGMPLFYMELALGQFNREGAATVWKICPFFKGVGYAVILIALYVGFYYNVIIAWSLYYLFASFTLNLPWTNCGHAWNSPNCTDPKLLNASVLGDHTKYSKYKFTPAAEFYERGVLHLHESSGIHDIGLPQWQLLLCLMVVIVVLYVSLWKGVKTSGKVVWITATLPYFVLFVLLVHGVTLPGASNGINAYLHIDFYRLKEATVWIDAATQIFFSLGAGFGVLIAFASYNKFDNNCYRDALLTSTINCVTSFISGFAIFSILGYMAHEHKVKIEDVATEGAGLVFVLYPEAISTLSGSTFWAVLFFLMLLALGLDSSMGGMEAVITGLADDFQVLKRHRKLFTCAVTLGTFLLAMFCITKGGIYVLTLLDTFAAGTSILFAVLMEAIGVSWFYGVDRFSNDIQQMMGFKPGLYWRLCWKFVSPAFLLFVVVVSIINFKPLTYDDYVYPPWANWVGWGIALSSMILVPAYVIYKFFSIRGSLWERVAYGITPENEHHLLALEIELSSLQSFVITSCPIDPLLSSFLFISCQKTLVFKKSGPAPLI
Chain of D(2) dopamine receptor (Rattus norvegicus) (P61169 whole entry): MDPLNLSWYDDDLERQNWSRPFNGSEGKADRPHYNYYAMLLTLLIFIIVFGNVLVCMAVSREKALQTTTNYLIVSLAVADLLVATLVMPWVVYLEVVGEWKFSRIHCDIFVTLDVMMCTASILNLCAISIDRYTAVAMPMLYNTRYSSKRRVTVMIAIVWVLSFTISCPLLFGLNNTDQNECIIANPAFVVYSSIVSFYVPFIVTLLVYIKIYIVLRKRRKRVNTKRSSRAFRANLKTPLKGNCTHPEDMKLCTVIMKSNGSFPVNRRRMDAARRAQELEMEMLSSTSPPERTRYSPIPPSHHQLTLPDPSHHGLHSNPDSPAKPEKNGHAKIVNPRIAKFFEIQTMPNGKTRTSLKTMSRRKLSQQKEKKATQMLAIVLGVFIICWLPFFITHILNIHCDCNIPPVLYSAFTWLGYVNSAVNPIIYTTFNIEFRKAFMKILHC
Chain of Sodium-dependent dopamine transporter (P23977 whole entry): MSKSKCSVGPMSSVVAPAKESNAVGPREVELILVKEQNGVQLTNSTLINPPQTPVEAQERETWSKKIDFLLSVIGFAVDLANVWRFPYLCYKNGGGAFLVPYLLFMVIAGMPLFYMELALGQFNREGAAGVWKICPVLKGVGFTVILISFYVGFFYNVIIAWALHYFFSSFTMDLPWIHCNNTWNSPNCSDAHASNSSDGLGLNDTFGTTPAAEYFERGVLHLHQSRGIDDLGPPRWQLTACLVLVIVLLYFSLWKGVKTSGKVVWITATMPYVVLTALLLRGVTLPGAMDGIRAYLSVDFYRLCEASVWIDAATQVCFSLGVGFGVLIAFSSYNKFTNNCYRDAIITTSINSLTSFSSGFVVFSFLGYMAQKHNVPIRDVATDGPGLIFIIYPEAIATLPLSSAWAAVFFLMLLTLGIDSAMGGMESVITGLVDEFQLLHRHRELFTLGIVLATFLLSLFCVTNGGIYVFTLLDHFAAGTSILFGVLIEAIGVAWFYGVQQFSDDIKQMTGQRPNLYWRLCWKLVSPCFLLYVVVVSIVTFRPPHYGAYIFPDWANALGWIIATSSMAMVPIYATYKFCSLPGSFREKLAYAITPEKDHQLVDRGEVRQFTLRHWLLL
Chain of D(1A) dopamine receptor (P18901 whole entry): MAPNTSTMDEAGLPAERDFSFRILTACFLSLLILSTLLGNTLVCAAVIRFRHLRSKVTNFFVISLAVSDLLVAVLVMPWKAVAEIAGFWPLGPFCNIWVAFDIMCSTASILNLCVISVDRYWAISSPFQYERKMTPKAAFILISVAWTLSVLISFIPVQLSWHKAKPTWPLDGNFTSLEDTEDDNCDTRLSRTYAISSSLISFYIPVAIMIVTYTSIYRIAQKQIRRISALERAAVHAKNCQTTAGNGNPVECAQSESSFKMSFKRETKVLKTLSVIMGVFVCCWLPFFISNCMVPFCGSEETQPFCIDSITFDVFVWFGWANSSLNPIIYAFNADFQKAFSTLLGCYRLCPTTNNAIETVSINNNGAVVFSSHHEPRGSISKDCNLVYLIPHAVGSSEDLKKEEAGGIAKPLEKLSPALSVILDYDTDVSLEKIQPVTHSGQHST
Chain of Sodium-dependent serotonin transporter (Rattus norvegicus) (P31652 whole entry): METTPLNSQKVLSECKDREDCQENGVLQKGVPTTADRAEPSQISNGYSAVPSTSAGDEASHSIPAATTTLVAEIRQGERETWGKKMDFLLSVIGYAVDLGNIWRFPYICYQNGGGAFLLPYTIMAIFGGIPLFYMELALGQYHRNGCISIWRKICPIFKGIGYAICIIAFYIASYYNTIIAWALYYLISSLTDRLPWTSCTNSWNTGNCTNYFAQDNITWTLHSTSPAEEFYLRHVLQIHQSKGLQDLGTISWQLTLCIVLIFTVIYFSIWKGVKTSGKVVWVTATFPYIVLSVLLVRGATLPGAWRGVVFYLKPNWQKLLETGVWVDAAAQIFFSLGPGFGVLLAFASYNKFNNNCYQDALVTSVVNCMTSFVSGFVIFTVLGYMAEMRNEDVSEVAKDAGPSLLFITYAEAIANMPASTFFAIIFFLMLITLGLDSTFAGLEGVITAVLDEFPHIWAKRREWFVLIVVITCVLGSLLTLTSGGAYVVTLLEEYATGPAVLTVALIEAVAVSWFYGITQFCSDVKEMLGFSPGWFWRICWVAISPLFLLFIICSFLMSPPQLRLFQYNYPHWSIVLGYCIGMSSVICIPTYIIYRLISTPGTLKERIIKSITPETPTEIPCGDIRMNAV
Chain of Norepinephrine transporter (Rattus norvegicus) (Q9WTR4 as listed by the source): as the sequence (Q9WTR4 whole entry) above
Chain of D(1A) dopamine receptor (Rattus norvegicus) (P18901 whole entry): as the sequence (P18901 whole entry) above
Chain of D(2) dopamine receptor (P61169 whole entry): as the sequence (P61169 whole entry) above
Chain of Sodium-dependent dopamine transporter (Rattus norvegicus) (P23977 whole entry): as the sequence (P23977 whole entry) above

With c1ccc2c(c1)CCN1CCC[C@@H]21 the ED50 [1] was “inactive”, the inhibition [2] was -10% and the Inhibition [3] was 18%. The ED50 [4] was “inactive”, the inhibition [5] was 1% and the behavior [6] was “Weak/Overt convulsant”.
Work on COc1cccc([C@@H]2CN3CCC[C@@H]3c3ccccc32)c1 yielded an inhibition [7] of 87%, a Ki [8] of 0.65 nM and an inhibition [9] of 1%. For the same compound, the behavior [10] was “Partial stimulant”, the inhibition [11] was 37% and the inhibition [12] was 40%. It also gave an ED50 [13] of 0.07 mg/kg, an inhibition [14] of 27% and an ED50 [15] of about 0.2 mg/kg. It also gave a Ki [16] of 15.8 nM.
In the case of Br.Fc1ccc([C@@H]2CN3CCC[C@@H]3c3cc(F)ccc32)cc1, the Ki [17] is reported as 536 nM, the Ki [18] is reported as 241 nM and the inhibition [19] is reported as -6%. For the same compound, the Ki [8] was 0.55 nM, the inhibition [9] was 0% and the behavior [10] was “Partial stimulant”. It also gave an inhibition [11] of 25%, a Ki [20] of 7.4 nM and an ED50 [13] of 0.05 mg/kg. For the same compound, the ED50 [15] was over 30 mg/kg, the Ki [16] was 7.7 nM and the Ki [21] was 183 nM.
In the case of Br.CC(=O)Nc1ccc([C@@H]2CN3CCC[C@@H]3c3ccccc32)cc1, the ED50 [13] is reported as 0.042 mg/kg, the ED50 [15] is reported as 0.037 mg/kg and the behavior [22] is reported as “Significant depressant”.
For c1ccc([C@H]2CN3CC[C@@H]4CCCC[C@@]43c3ccccc32)cc1, the ED50 [1] was “inactive”, the inhibition [2] was 9% and the Inhibition [3] was 17%. For the same compound, the ED50 [4] was “inactive”, the inhibition [5] was 3% and the behavior [23] was “Overt convulsant”.
With Br.Oc1cc2c(cc1O)[C@@H]1CCCN1C[C@H]2c1ccccc1 the Inhibition [24] was 35%, the behavior [10] was “Partial stimulant” and the inhibition [25] was 22%. For the same compound, the inhibition [26] was 0%, the ED50 [13] was over 60 mg/kg and the inhibition [14] was 19%. The ED50 [15] was over 60 mg/kg and the Ki [21] was 64 nM.
Work on Br.Oc1cc2c(cc1O)[C@H]1CCCN1C[C@H]2c1ccccc1 yielded a Ki [17] of 87 nM, a Ki [8] of 10.5 nM and an inhibition [9] of 0%. For the same compound, the inhibition [11] was 21%, the behavior [27] was “Stimulant” and the ED50 [13] was 0.53 mg/kg. For the same compound, the inhibition [28] was 46%, the inhibition [14] was 20% and the ED50 [15] was 0.87 mg/kg. For the same compound, the Ki [16] was 43.5 nM and the Ki [21] was 106 nM.
COc1ccc2c(c1)CN(C)CC2c1ccc(Cl)c(Cl)c1 (stereo not drawn) [DICLOFENSINE] gave an inhibition [7] of -6%, an inhibition [19] of 33% and a Ki [8] of 8.8 nM. It also gave a Ki [20] of 37 nM, an inhibition [12] of 38% and an inhibition [14] of 27%. The Ki [16] was 10.9 nM.
